Measured values reported in PubChem BioAssay.
Calls of active or inactive are those of the source.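 How the source made its calls, unless noted: active means visually confirmed hit in the image check and inhibition above 20%; inconclusive means visually confirmed hit but inhibition not above 20%; inactive means no visual hit in the image check.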

Assays:
[1] = inhibitors of TNFa-induced NFkB p65 translocation, primary screen, imaging, HUVEC, MLSMR starter and 10KST1 sets (AID 438;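 active means inhibition above 20% together with a positive visual image hit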;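 further: compound added about 3h40 before a 20 min TNFalpha stimulation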;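 on inhibition: signal is the nuclear over cytoplasmic p65 intensity ratio per well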); conditions: HUVEC TNFa-induced p65 nuclear translocation; cell count: measured here: nuclei count (cytotoxicity indicator), at 2.08 µM; inhibition: at 2 µM, stronger effect = higher value, 0% TNFa-plus-vehicle, 100% no-TNFa wells
[2] = inhibitors of mutant huntingtin aggregation, primary screen, imaging, exon1htt(103Q)mCFP cells, high-content imaging (AID 483;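 active means visual image review flags a hit and inhibition of aggregation exceeds 20%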;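 further: compound exposure lasted 3 days before fixation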;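 on nuclei count: percent of the per-plate median nuclei count of sample wells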); conditions: exon1htt(103Q)mCFP cell line, aggregate imaging, at 2 µM; inhibition of aggregation: stronger effect = higher value; nuclei count: measured here: cell count, toxicity
[3] = inhibitors of E-selectin induction by TNFa, primary screen, imaging, HUVEC, immunofluorescence, MLSMR starter and 10KST1 sets (AID 487); conditions: HUVEC TNFalpha-induced E-selectin immunofluorescence imaging, at 2 µM; inhibition: stronger effect = higher value; nuclei count: measured here: cell number, toxicity;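 on inhibition: signal is fraction of cell area covered by stained E-selectin grains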;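 on nuclei count: 100% = median nuclei count of all wells on the same plate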
[4] = target: Voltage-gated potassium channel subunit beta-2 (Rattus norvegicus) (UniProt P62483); assay: KvBeta enzyme negative modulators, primary screen, biochemical, NADPH fluorescence (AID 622;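 active means fluorescence slope higher than the sample average by over 3 SD, cut at about -0.22 in these data, passing the limit was not always enough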;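 further: slope of raw intensity against log time taken from 70 to 1610 s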); conditions: recombinant KvBeta, 4-cyanobenzaldehyde reduction, at 10 µM, stronger effect = higher value
Sequence of Voltage-gated potassium channel subunit beta-2 (Rattus norvegicus) (P62483 whole entry, looked up): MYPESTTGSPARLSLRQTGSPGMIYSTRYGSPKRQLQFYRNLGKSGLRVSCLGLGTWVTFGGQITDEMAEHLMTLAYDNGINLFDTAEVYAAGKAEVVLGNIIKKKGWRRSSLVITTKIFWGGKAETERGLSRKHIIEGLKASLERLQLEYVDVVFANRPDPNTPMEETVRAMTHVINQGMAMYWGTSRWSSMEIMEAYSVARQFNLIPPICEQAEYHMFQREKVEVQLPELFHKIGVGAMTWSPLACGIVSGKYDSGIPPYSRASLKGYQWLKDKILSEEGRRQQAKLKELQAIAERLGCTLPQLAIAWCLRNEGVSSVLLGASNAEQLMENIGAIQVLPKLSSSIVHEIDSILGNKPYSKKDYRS

[5] = target: Voltage-gated potassium channel subunit beta-2 (Rattus norvegicus) (UniProt P62483); assay: KvBeta positive modulators, primary screen, biochemical, NADPH fluorescence (AID 623;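 active means NADPH fluorescence slope more negative than the mean of all samples by about 3 SD, 99.7% confidence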;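 further: fluorescence intensity change per second fitted from 20 to 320 s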); conditions: Recombinant KvBeta, NADPH fluorescence decrease slope, 10 min; at 10 µM; stronger effect = lower value
[6] = target: Muscarinic acetylcholine receptor M4 (Homo sapiens) (UniProt P08173); assay: compounds altering M4/GIRK thallium flux, either direction, primary screen, M4 allosteric agonist project, cell-based, HEK293 M4/GIRK, BTC-AM (AID 625;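 active means fluorescence slope after compound addition differing from the mean of all tested samples at 99.7% confidence, mostly higher but some lower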;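 further: thallium influx through GIRK channels coupled to M4 in HEK293 cells with BTC-AM dye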); conditions: at 10 µM, actives lie on both sides
Sequence of Muscarinic acetylcholine receptor M4 (Homo sapiens) (P08173 whole entry, looked up): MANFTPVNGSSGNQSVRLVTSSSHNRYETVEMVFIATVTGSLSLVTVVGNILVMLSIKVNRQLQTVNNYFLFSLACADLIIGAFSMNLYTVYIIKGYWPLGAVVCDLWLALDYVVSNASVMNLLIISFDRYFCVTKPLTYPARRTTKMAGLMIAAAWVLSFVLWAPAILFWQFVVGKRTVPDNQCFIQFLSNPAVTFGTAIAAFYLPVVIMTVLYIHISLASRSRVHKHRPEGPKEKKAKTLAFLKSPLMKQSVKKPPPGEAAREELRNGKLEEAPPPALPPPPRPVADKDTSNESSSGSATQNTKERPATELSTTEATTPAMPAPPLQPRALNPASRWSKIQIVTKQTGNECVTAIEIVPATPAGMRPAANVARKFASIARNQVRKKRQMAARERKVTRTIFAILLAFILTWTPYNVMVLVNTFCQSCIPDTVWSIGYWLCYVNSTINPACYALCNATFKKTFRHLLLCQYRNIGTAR
Method in brief: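 Material: M4/GIRK1/GIRK2 stable HEK293 cell line. Medium: pH 7.3 thallium assay buffer. Dosing: single compound concentration, 10 µM final. Schedule: 1 h dye loading, 2 min kinetic read. Measured by: kinetic fluorescence with BTC-AM dye. Read-out: post-addition slope, 15–24 s, of baseline-normalized fluorescence. Benchmarks: carbachol and DMSO controls.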

[7] = inhibitors of Sendai virus-induced IRF3 signaling, primary screen, TLR/RLR signaling modifier project, cell-based, Sendai virus stimulus, luciferase, 10K MLSCN set (AID 602276;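 active means inhibition at or above 50% at 10 µM; inactive means inhibition below 50%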;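 further: firefly luciferase from ISG56 promoter only with Renilla not read in this screen; 0% = Sendai virus plus DMSO and 100% = medium plus DMSO without virus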); conditions: HEK293 RL24 IRF3 luciferase reporter, at 10 µM, stronger effect = higher value
[8] = inhibitors of poly I:C-induced TLR3 signaling, primary screen, cell-based, poly I:C stimulus, luciferase, 10K MLSCN set (AID 602277;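 active means inhibition of the reporter signal at or above 50%; inactive means inhibition below 50%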); conditions: HEK293-TLR3 RL24 IRF3 luciferase reporter, at 10 µM, stronger effect = higher value

Structure (SMILES)	cell count [1]	inhibition [1]	inhibition of aggregation [2]	nuclei count [2] [%]	inhibition [3]	nuclei count [3] [%]	fluorescence slope [4]	NADPH fluorescence slope [5]	fluorescence slope [6]	inhibition [7]	inhibition [8]
c1ccc2[nH]c(CSc3nnc(-c4ccncc4)o3)nc2c1	388	-5% (inactive)	5.8% (inactive)	83	-20.9% (inactive)	90.8	-0.497 (inactive)	1e-06 (inactive)	0.00421 (inactive)	7.74% (inactive)	13.2% (inactive)
Cc1ccccc1C(=O)NC1CCN(CC(=O)Nc2nccs2)CC1	608	-39.8% (inactive)	8.2% (inactive)	111	-37.1% (inactive)	109	-0.476 (inactive)	7.7e-05 (inactive)	0.00698 (inactive)	9.51% (inactive)	14.2% (inactive)
CCn1c(NCc2ccc(N(C)C)cc2)nc2ccccc21	627	12.5% (inactive)	-2.9% (inactive)	96.5	-34.6% (inactive)	116	-0.31 (inactive)	-2.4e-05 (inactive)	0.00632 (inactive)	-9.27% (inactive)	-36.5% (inactive)
O=C(OCc1nnc(-c2ccccc2)o1)c1ccc(S(=O)(=O)NCc2ccco2)cc1	722	-8.9% (inactive)	-17.9% (inactive)	89.7	-51.8% (inactive)	113	-0.458 (inactive)	-0.000324 (inactive)	0.00635 (inactive)	-7.1% (inactive)	2.67% (inactive)
Cc1nc2nc(SCC(=O)NCc3ccco3)nn2c(C)c1Cc1ccccc1	457	1.4% (inactive)	-6.7% (inactive)	112	-10.5% (inactive)	126	-0.353 (inactive)	-2.9e-05 (inactive)	0.0066 (inactive)	-7.73% (inactive)	0.532% (inactive)
COc1ccccc1NC(=O)c1ccc(NC(=O)CSc2nnnn2C)cc1	253	-3.2% (inactive)	-0.5% (inactive)	85.1	-63% (inactive)	100	-0.385 (inactive)	-7.2e-05 (inactive)	0.00533 (inactive)	12.1% (inactive)	25.6% (inactive)
CCOc1ccc(N(CC(=O)NCC2CCCO2)S(=O)(=O)c2ccc(OC)c(OC)c2)cc1 (stereo not drawn)	326	3.5% (inactive)	-10.6% (inactive)	107	-47% (inactive)	112	-0.572 (inactive)	-3.5e-05 (inactive)	0.00351 (inactive)	10.6% (inactive)	18.4% (inactive)
O=C(CCN1CCOCC1)Nc1ccc2c(c1)CCC2	228	5.7% (inactive)	17.3% (inactive)	74.9	-83.8% (inactive)	140	-0.442 (inactive)	-5.3e-05 (inactive)	0.00437 (inactive)	4.13% (inactive)	-9.22% (inactive)
O=C(Cn1cnc2sc(-c3ccccc3)cc2c1=O)N1CCOCC1	353	6.9% (inactive)	15.6% (inactive)	98.1	-123% (inactive)	114	-0.445 (inactive)	-4.1e-05 (inactive)	0.00489 (inactive)	6.22% (inactive)	-5.03% (inactive)
CCOC(=O)N1CCN(C(=O)Nc2ccc3oc(C)nc3c2)CC1	254	4.2% (inactive)	20.5% (inactive)	84.8	-238% (inactive)	116	-0.463 (inactive)	1.5e-05 (inactive)	0.00473 (inactive)	5.52% (inactive)	-2.82% (inactive)
COc1ccc(CCNS(=O)(=O)c2ccc(C(=O)NCc3ccco3)cc2)cc1OC	355	-13.1% (inactive)	7.4% (inactive)	94.7	-35.9% (inactive)	66.4	-0.579 (inactive)	2.6e-05 (inactive)	0.00625 (inactive)	-8.15% (inactive)	-15.3% (inactive)
Cc1ccc(S(=O)(=O)N(C)CC(=O)NC2CC(C)(C)NC(C)(C)C2)cc1	331	-6.6% (inactive)	6.2% (inactive)	98.6	1.9% (inactive)	89.8	-0.555 (inactive)	-1.8e-05 (inactive)	0.00697 (inactive)	11.7% (inactive)	22.6% (inactive)
O=C(NC(NC1CCS(=O)(=O)C1)C(=O)c1cccs1)c1ccccc1 (stereo not drawn)	269	3.9% (inactive)	0.8% (inactive)	101	12.8% (inactive)	96.3	-0.572 (inactive)	-2.1e-05 (inactive)	0.00591 (inactive)	7.41% (inactive)	18.4% (inactive)
COC(=O)c1ccc(NC(=O)CN2C(=O)CSC2=O)cc1	454	3.1% (inactive)	-17.9% (inactive)	113	-41% (inactive)	109	-0.404 (inactive)	-3e-05 (inactive)	0.00594 (inactive)	7.22% (inactive)	10.7% (inactive)
O=C(Nc1ccc(N2CCOCC2)cc1)c1cccc(S(=O)(=O)N2CCCC2)c1	401	-0.5% (inactive)	6.3% (inactive)	106	-31.6% (inactive)	110	-0.309 (inactive)	-3.6e-05 (inactive)	0.00454 (inactive)	12.2% (inactive)	9.44% (inactive)
CCN(CCNC(=O)C1CCN(S(=O)(=O)CC)CC1)c1ccccc1	446	-14.7% (inactive)	5.7% (inactive)	86.2	-93.7% (inactive)	106	-0.254 (inactive)	-2.8e-05 (inactive)	0.00662 (inactive)	15.8% (inactive)	11.8% (inactive)
COc1cc(-c2nnc(SCC(=O)c3cc(C)n(CC4CCCO4)c3C)o2)cc(OC)c1OC (stereo not drawn)	317	2.8% (inactive)	23.1% (inactive)	94.5	-43.2% (inactive)	115	-0.245 (inactive)	-3.7e-06 (inactive)	0.00647 (inactive)	24.8% (inactive)	27.1% (inactive)
CC(C(=O)N1CCCCC1)n1ncn2cccc2c1=O (stereo not drawn)	397	-2.5% (inactive)	0.4% (inactive)	94.2	-4.6% (inactive)	97.4	-0.595 (inactive)	-2.8e-05 (inactive)	0.00463 (inactive)	6.93% (inactive)	98.3% (active)
Cc1ccc(NC(=O)CSc2nnc(NC(=O)CN3CCOCC3)s2)cc1	294	-10% (inactive)	-0.1% (inactive)	27.7	-43.2% (inactive)	106	-0.438 (inactive)	-7.3e-05 (inactive)	0.00533 (inactive)	12.7% (inactive)	22.7% (inactive)
COc1ccc(C(=O)Nn2c(SCC(=O)NCC3CCCO3)nc3ccccc3c2=O)cc1 (stereo not drawn)	512	-3.6% (inactive)	13.2% (inactive)	103	-60.6% (inactive)	106	-0.511 (inactive)	-6.1e-05 (inactive)	0.00522 (inactive)	15.1% (inactive)	49.1% (inactive)
CCCCn1c(CN2CCN(CCO)CC2)nc2ccccc21	611	6.2% (inactive)	-17.9% (inactive)	112	44.3% (inactive)	84.5	-0.468 (inactive)	-0.000309 (inactive)	0.00452 (inactive)	2.03% (inactive)	19.1% (inactive)
Cc1ncoc1C(=O)Nc1ccccc1C(N)=O	408	3.5% (inactive)	11.4% (inactive)	102	-2.5% (inactive)	108	-0.243 (inactive)	-1.8e-07 (inactive)	0.00516 (inactive)	1.59% (inactive)	-3.92% (inactive)
Cc1nnc(NC2CCCCC2)[nH]c1=O	358	5.3% (inactive)	-1.6% (inactive)	103	-59.1% (inactive)	115	-0.592 (inactive)	-3.6e-05 (inactive)	0.00733 (inactive)	12.6% (inactive)	14.5% (inactive)
Cc1ccc(CNC(=O)C2CCN(S(=O)(=O)c3c(C)noc3C)CC2)cc1	475	4.8% (inactive)	14% (inactive)	91.5	-2.1% (inactive)	104	-0.493 (inactive)	8.6e-05 (inactive)	0.00571 (inactive)	-1.36% (inactive)	6.94% (inactive)
CS(=O)(=O)N1CCc2cc(C(=O)N3CCCCC3)ccc21	493	6.1% (inactive)	0.6% (inactive)	100	-8.3% (inactive)	83.3	-0.494 (inactive)	5.6e-05 (inactive)	0.00629 (inactive)	17.7% (inactive)	18.6% (inactive)
O=C1CCc2nc3sc4c(c3c(=O)n2N1)CCCC4	667	-18.1% (inactive)	-14% (inactive)	104	37.8% (inactive)	98.8	-0.424 (inactive)	4.4e-05 (inactive)	0.00678 (inactive)	-2.82% (inactive)	-5.12% (inactive)
COC(=O)c1sc(NC(=O)COc2ccccc2OC)nc1C	368	-4.7% (inactive)	-9.7% (inactive)	96.7	-153% (inactive)	122	-0.229 (inactive)	-2.1e-05 (inactive)	0.00636 (inactive)	9.11% (inactive)	2.53% (inactive)
O=c1c2ccccc2sn1-c1ccc(S(=O)(=O)N2CCCCC2)cc1	539	-20.9% (inactive)	-8.4% (inactive)	115	53.4% (inactive)	83.7	-0.271 (inactive)	-1.7e-05 (inactive)	0.00829 (inactive)	3.69% (inactive)	7.09% (inactive)
